Measured values published in ChEMBL document CHEMBL1212705, “Gene expression signatures and small-molecule compounds link a protein kinase to Plasmodium falciparum motility” (Nat Chem Biol, 2008).
The source made the active and inactive calls. No cut-off for these calls is given here.

Columns and labels:
[1] = Cytotoxicity against human Hep2 cells after 72 hrs by Cell Titer Glo assay; assay type: cell-based, HEp-2; conditions: read-out: ED50
Summary of the method: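 Cells seeded at 250 per well in DMEM with 5% fetal bovine serum. Compound added the next day, followed by 72 h culture to match the parasite proliferation assay. Viability read by Cell Titer Glo luminescence.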

Plasmodium falciparum [2] = assay: Binding affinity to Plasmodium falciparum PF08_0054 at 2.5 mM by LC/MS/MS analysis
Summary of the method: (§1)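 P. falciparum parasite lysate was incubated with agarose-immobilized inhibitor and washed extensively. Retained proteins were eluted with urea, resolved by SDS-PAGE and identified by LC/MS/MS. In a competition arm, free inhibitor (2.5 mM) was added to the lysate before incubation with the beads under identical conditions.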

Plasmodium falciparum [3] = assay: Binding affinity to Plasmodium falciparum PF11_0037 at 2.5 mM by LC/MS/MS analysis; summary of the method: as §1
Plasmodium falciparum [4] = assay: Binding affinity to Plasmodium falciparum PFL0185c at 2.5 mM by LC/MS/MS analysis; summary of the method: as §1
Plasmodium yoelii = assay: Antiplasmodial activity blood stage Plasmodium yoelii infected in BALB/c mice (Mus musculus) assessed as delay in onset of parasitaemia at 10 mg/kg, perorally BID for 6 days measured after 6 days post infection by Peter's test; assay type: functional, organism-based; set-up: dose 10 mg/kg
Plasmodium falciparum [5] = assay: Antiplasmodial activity against multidrug-resistant Plasmodium falciparum Dd2 after 72 hrs by SYBR green assay; assay type: functional, organism-based; conditions: Dd2, 72 h
Summary of the method: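 Parasites grown in human O+ erythrocytes in RPMI with human serum and albumax. For the assay, serially diluted compounds were added to screening medium (RPMI, 4.16 mg/ml albumax) at 2.5% hematocrit and 0.3% parasitemia, then incubated 72 h in 93% N2/4% CO2/3% O2. DMSO served as baseline and uninfected erythrocytes as background. SYBR Green fluorescence was read at 520 nm to give EC50.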

Toxoplasma gondii [6] = assay: Antimicrobial activity against Toxoplasma gondii […] infected in african green monkey BSC1 cells assessed as parasite invasion at 50 uM after 90 mins by microscopy relative to control
[7] = Inhibition of GST-fused Plasmodium falciparum recombinant CDPK1 expressed in Escherichia coli Rosetta 2 assessed as inhibition of [gamma-33P]ATP incorporation into substrate peptide by scintillation counting
Plasmodium falciparum [8] = assay: Binding affinity to Plasmodium falciparum PF14_0075 at 2.5 mM by LC/MS/MS analysis; summary of the method: as §1
Plasmodium falciparum [9] = assay: Binding affinity to Plasmodium falciparum PF13_0304 at 2.5 mM by LC/MS/MS analysis; summary of the method: as §1
Plasmodium falciparum [10] = assay: Binding affinity to Plasmodium falciparum PF08_0003 at 2.5 mM by LC/MS/MS analysis; summary of the method: as §1
[11] = Cytotoxicity against human HeLa cells after 72 hrs by Cell Titer Glo assay; assay type: cell-based; conditions: read-out: ED50
Summary of the method: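 Cells were seeded at 250 per well in DMEM with 5% FBS in 1,536-well plates, and compound was added the next day. Culture ran 72 h, matching the parasite proliferation assay. Viability was read by Cell Titer Glo luminescence, and EC50 was derived.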

Plasmodium falciparum [12] = assay: Antimicrobial activity against Plasmodium falciparum schizonts infected in human erythrocytes assessed as minimal effect on parasite cell cycle at 450 nM treated 12 hrs after release of ring stage by microscopy
Plasmodium falciparum [13] = assay: Binding affinity to Plasmodium falciparum PF11_0351 at 2.5 mM by LC/MS/MS analysis; summary of the method: as §1
Plasmodium falciparum [14] = assay: Binding affinity to Plasmodium falciparum PF13_0116 at 2.5 mM by LC/MS/MS analysis; summary of the method: as §1
Toxoplasma gondii [15] = assay: Antimicrobial activity against Toxoplasma gondii […] infected in african green monkey BSC1 cells assessed as parasite invasion at 6.25 uM after 48 hrs by microscopy relative to control; assay type: functional, BSC-1
Plasmodium falciparum [16] = assay: Binding affinity to Plasmodium falciparum PFC0720w at 2.5 mM by LC/MS/MS analysis; summary of the method: as §1
[17] = Cmax in BALB/c mouse at 20 mg/kg single oral dose after 24 hrs by LC/MS/MS analysis; conditions: in vivo
Plasmodium falciparum [18] = assay: Binding affinity to Plasmodium falciparum CDPK1 at 2.5 mM by LC/MS/MS analysis; summary of the method: as §1
Plasmodium falciparum [19] = assay: Binding affinity to Plasmodium falciparum PFI0235w at 2.5 mM by LC/MS/MS analysis; summary of the method: as §1
Plasmodium falciparum [20] = assay: Antimicrobial activity against Plasmodium falciparum schizonts infected in human erythrocytes assessed as minimal effect on parasite cell cycle at 450 nM treated 24 hrs after release of ring stage by microscopy
Toxoplasma gondii [21] = assay: Antimicrobial activity against Toxoplasma gondii […] infected in african green monkey BSC1 cells assessed as parasite invasion at 25 uM after 48 hrs by microscopy relative to control; assay type: functional, BSC-1
Toxoplasma gondii [22] = assay: Antimicrobial activity against Toxoplasma gondii […] infected in african green monkey BSC1 cells assessed as inhibition of parasite invasion at 1.56 uM after 48 hrs by microscopy relative to control; assay type: functional, organism-based; conditions: BSC-1
Plasmodium falciparum [23] = assay: Binding affinity to Plasmodium falciparum PF14_0541 at 2.5 mM by LC/MS/MS analysis; summary of the method: as §1
Plasmodium falciparum [24] = assay: Binding affinity to Plasmodium falciparum PFL1170w at 2.5 mM by LC/MS/MS analysis; summary of the method: as §1

**Q.** With `N[C@H]1CC[C@H](Nc2nc(Nc3ccc(C(=O)N4CCCCC4)cc3)c3ncn(-c4cccc(F)c4)c3n2)CC1` [PURFALCAMINE] as the compound, how does the CC50 at 72 h [1] read?
**A.** Its CC50 at 72 h is 7.24 µM.

**Q.** What about the Activity (Plasmodium falciparum [2]) of the same compound?
**A.** Its Activity is “inactive”.

**Q.** And the Activity (Plasmodium falciparum [3])?
**A.** Its Activity is “inactive”.

**Q.** And the Activity (Plasmodium falciparum [4])?
**A.** The Activity was “inactive”.

**Q.** What about the Activity (Plasmodium yoelii) of the same compound?
**A.** The Activity was “Active”.

**Q.** And the EC50 (Plasmodium falciparum [5])?
**A.** Its EC50 is 0.259 µM.

**Q.** And the Activity (Toxoplasma gondii [6])?
**A.** Its Activity is “<=20%”.

**Q.** What about the IC50 [7] of the same compound?
**A.** Its IC50 is 0.017 µM.

**Q.** And the Activity (Plasmodium falciparum [8])?
**A.** Its Activity is “inactive”.

**Q.** And the Activity (Plasmodium falciparum [9])?
**A.** The Activity was “inactive”.

**Q.** And the Activity (Plasmodium falciparum [10])?
**A.** The Activity was “inactive”.

**Q.** What about the CC50 at 72 h [11] of the same compound?
**A.** The CC50 at 72 h was 7.03 µM.

**Q.** What about the Activity (Plasmodium falciparum [12]) of the same compound?
**A.** Its Activity is “Active”.

**Q.** What about the Activity (Plasmodium falciparum [13]) of the same compound?
**A.** The Activity was “inactive”.

**Q.** What about the Activity (Plasmodium falciparum [14]) of the same compound?
**A.** The Activity was “inactive”.

**Q.** What about the Activity (Toxoplasma gondii [15]) of the same compound?
**A.** Its Activity is 20%.

**Q.** And the Activity (Plasmodium falciparum [16])?
**A.** The Activity was “inactive”.

**Q.** What about the Cmax [17] of the same compound?
**A.** The Cmax was 2600 nM.

**Q.** What about the Activity (Plasmodium falciparum [18]) of the same compound?
**A.** The Activity was “Active”.

**Q.** What about the Activity (Plasmodium falciparum [19]) of the same compound?
**A.** Its Activity is “inactive”.

**Q.** What about the Activity (Plasmodium falciparum [20]) of the same compound?
**A.** Its Activity is “Active”.

**Q.** What about the Activity (Toxoplasma gondii [21]) of the same compound?
**A.** Its Activity is “<=20%”.

**Q.** And the inhibition (Toxoplasma gondii [22])?
**A.** Its inhibition is “inactive”.

**Q.** And the Activity (Plasmodium falciparum [23])?
**A.** Its Activity is “inactive”.

**Q.** What about the Activity (Plasmodium falciparum [24]) of the same compound?
**A.** The Activity was “inactive”.
